Screening results deposited in PubChem by The Scripps Research Institute Molecular Screening Center.
OX1R antag-1 – blocks the human orexin 1 receptor; actives 0.43% (n = 330,000); CHO/OX1R cells, Fluo-8 calcium fluorescence, orexin A; O43613; AID 434989; inhibition, % at 5 µM;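 active = inhibition above its plate's threshold, mean inhibition of all tested compounds on the plate plus 3 SD, cut at about 37% in these data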
Target sequence (O43613 whole entry, looked up): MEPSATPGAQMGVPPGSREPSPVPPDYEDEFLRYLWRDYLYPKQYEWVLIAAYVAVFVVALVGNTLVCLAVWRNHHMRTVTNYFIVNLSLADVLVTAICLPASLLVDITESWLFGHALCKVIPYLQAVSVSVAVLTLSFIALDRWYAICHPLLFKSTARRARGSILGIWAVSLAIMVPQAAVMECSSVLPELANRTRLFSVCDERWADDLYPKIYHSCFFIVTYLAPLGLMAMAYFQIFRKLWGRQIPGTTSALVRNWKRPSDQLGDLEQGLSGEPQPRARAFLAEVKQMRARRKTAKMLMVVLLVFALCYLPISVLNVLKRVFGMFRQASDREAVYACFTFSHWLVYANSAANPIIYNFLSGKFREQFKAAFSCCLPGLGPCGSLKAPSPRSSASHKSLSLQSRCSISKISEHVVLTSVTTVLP
CHO parental Ca – signal in parental CHO cells, OX1R antagonist counter-screen; parental CHO-K1, ATP-induced calcium, Fluo-8 fluorescence; inhibition, % at 5.6 µM; actives 0.63% (n = 330,000); AID 463079;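 active = inhibition above that plate's mean sample inhibition plus 3 SD, cut at about 26% in these data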
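Assay system: untransfected parental CHO cell line. Also added: ATP agonist challenge. Dosing: one dose, 5.6 µM nominal. Measured by: Fluo-8 fluorescence. Read-out: % inhibition. Benchmarks: ATP wells versus no-ATP DMSO wells. Repeats: no replicates.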
V1R ag counter – counter-screen for oxytocin receptor agonists: human V1a receptor agonists. CHO-V1R cells, Fluo-8 calcium fluorescence, agonist mode; 0% DMSO, 100% 3 nM vasopressin. activation, % at 3 µM. actives 0.25% (n = 320,000). P37288;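 active = activation above the mean activation of all tested compounds plus 3 SD, per screening run, cut at about 20% in these data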;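 note: signal is peak over basal fluorescence ratio across a 100 second FLIPR read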
OXTR ag – agonists of human oxytocin receptor; P30559; AID 2435; CHO-OTR cells, Fluo-8 calcium fluorescence; normalized: DMSO 0%, oxytocin 100%; activation, % at 3 µM; actives 0.32% (n = 320,000);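 active = activation above the mean of all tested compounds plus 3 SD, cutoff set per screening run, cut at about 20% in these data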;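 note: peak over basal fluorescence ratio from a 100 s FLIPR kinetic read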
OXTR potentiator – potentiators of human oxytocin receptor | CHO-OTR cells, Fluo-8 calcium fluorescence, potentiator mode; 0% = oxytocin EC15, 100% = EC100 | actives 0.061% (n = 320,000) | P30559 | activation, % at 3 µM;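 active = activation above that plate's cutoff, the mean activation of tested compounds plus 3 SD, cut at about 6.6% in these data, passing the limit was not always enough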
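Material: CHO-OTR cells, human receptor; compound dosing: single dose, 3.0 µM nominal final compound concentration; schedule: 6 min compound pre-incubation at room temperature, 100 s kinetic read; measured by: kinetic Fluo-8 calcium fluorescence; read-out basis: % activation vs EC15 and EC100 oxytocin; controls: EC15 oxytocin alone as 0%, 75 nM oxytocin as 100%; replicates: singlicate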
OX1R antag-2 – OX1R (human) antagonism | O43613 | OX1R-expressing cells, FRET antagonist read-out | inhibition, % at 6.6 µM | actives 1.8% (n = 330,000); in the data active = inhibition mostly above about 38%, no sharp cut-off; inactive = mostly below about 40%
A number is an active result. Rows were chosen to be rich in hits. Some 2.7% of all compounds tested hit in one or more screens of this group.

`O=C(OCCCOC(=O)c1ccc([N+](=O)[O-])o1)c1ccc([N+](=O)[O-])o1` gave OX1R antag-1 inactive, CHO parental Ca inactive, V1R ag counter inactive, OXTR ag inactive, OXTR potentiator inactive and OX1R antag-2 53.
COc1cc(NC(=O)CN2C(=O)COc3ccc(S(=O)(=O)N4CCCC4)cc32)cc(OC)c1 was read as OX1R antag-1 inactive, CHO parental Ca inactive, V1R ag counter inactive, OXTR ag inactive, OXTR potentiator inactive and OX1R antag-2 inactive.
CCCCCCCC[n+]1cccc2c3ccccc3ccc21 was read as OX1R antag-1 inactive, CHO parental Ca 63, V1R ag counter inactive, OXTR ag inactive, OXTR potentiator inactive and OX1R antag-2 inactive.
CCOc1ccccc1NC(=O)C(Sc1ccccc1)c1ccccc1 (centres undefined) was read as OX1R antag-1 59, CHO parental Ca 57, V1R ag counter inactive, OXTR ag inactive, OXTR potentiator inactive and OX1R antag-2 inactive.
Screening COc1ccc(-c2csc(NC(=S)NC(=O)c3ccco3)n2)cc1 returned OX1R antag-1 inactive, CHO parental Ca inactive, V1R ag counter inactive, OXTR ag inactive, OXTR potentiator inactive and OX1R antag-2 inactive.
For O=Nc1c(O)n(Cc2cccc(Cl)c2)c2ccccc12 the results were OX1R antag-1 inactive, CHO parental Ca 61, V1R ag counter inactive, OXTR ag inactive, OXTR potentiator inactive and OX1R antag-2 inactive.
Screening Cc1onc(-c2ccccc2)c1C(=O)NNC(=S)NC(=O)c1ccc(Br)cc1 returned OX1R antag-1 inactive, CHO parental Ca inactive, V1R ag counter 65.8, OXTR ag 73.1, OXTR potentiator inactive and OX1R antag-2 inactive.
For CCOc1ncccc1C(=O)Nc1ccc(C)c(S(=O)(=O)N2CCCCCC2)c1 the results were OX1R antag-1 54.9, CHO parental Ca 34.4, V1R ag counter inactive, OXTR ag inactive, OXTR potentiator inactive and OX1R antag-2 inactive.
For CCCCN(C(=O)c1ccccc1OCc1ccc(F)cc1)c1c(N)n(CCC)c(=O)[nH]c1=O the results were OX1R antag-1 inactive, CHO parental Ca inactive, V1R ag counter inactive, OXTR ag inactive, OXTR potentiator inactive and OX1R antag-2 66.
Screening Cc1cccc(NC(=O)N2CCN(Cc3ccc4c(c3)OCO4)CC2)c1C returned OX1R antag-1 inactive, CHO parental Ca inactive, V1R ag counter inactive, OXTR ag inactive, OXTR potentiator inactive and OX1R antag-2 inactive.
CCC(=O)c1ccc(OC(=O)Cc2ccc(OC)cc2)cc1 was read as OX1R antag-1 inactive, CHO parental Ca inactive, V1R ag counter inactive, OXTR ag inactive, OXTR potentiator inactive and OX1R antag-2 inactive.
Screening O=C(OCC(=O)N1CCN(C(=O)c2ccco2)CC1)c1cc(-c2cccc(Br)c2)nc2ccccc12 returned OX1R antag-1 inactive, CHO parental Ca inactive, V1R ag counter inactive, OXTR ag inactive, OXTR potentiator inactive and OX1R antag-2 62.
N#C/C(=C/c1ccc(N2CCCCC2)o1)C(=O)Nc1ccc(Cl)cc1 was read as OX1R antag-1 99.0, CHO parental Ca 77.4, V1R ag counter 225.3, OXTR ag 197.2, OXTR potentiator inactive and OX1R antag-2 inactive.
Screening O=C(O)CSc1cc(NS(=O)(=O)c2ccc(Cl)cc2)c2ccccc2c1O returned OX1R antag-1 inactive, CHO parental Ca inactive, V1R ag counter inactive, OXTR ag inactive, OXTR potentiator inactive and OX1R antag-2 inactive.
`CN(C(=O)c1cccc(NC(=O)C2CCN(C(=O)OC(C)(C)C)CC2)c1)C1CCCCC1` gave OX1R antag-1 inactive, CHO parental Ca inactive, V1R ag counter inactive, OXTR ag inactive, OXTR potentiator inactive and OX1R antag-2 inactive.
For O=C(COc1ccc2ccccc2c1)Nc1ccncc1 the results were OX1R antag-1 53, CHO parental Ca 67, V1R ag counter inactive, OXTR ag inactive, OXTR potentiator inactive and OX1R antag-2 inactive.
CC(=O)N1CCN(C2=NC(=O)/C(=C\c3cccs3)S2)CC1 was read as OX1R antag-1 inactive, CHO parental Ca inactive, V1R ag counter inactive, OXTR ag inactive, OXTR potentiator inactive and OX1R antag-2 41.1.
Oc1ccc(N=Nc2ccc3c(c2)OCCO3)c(O)c1 was read as OX1R antag-1 inactive, CHO parental Ca inactive, V1R ag counter inactive, OXTR ag inactive, OXTR potentiator inactive and OX1R antag-2 inactive.
O=C(NCc1cccc(Cl)c1)c1cc(COc2ccc3ncccc3c2)on1 was read as OX1R antag-1 41.7, CHO parental Ca 67.1, V1R ag counter inactive, OXTR ag inactive, OXTR potentiator inactive and OX1R antag-2 inactive.
Screening Cc1cc(S(=O)(=O)c2ccc([N+](=O)[O-])cn2)ccc1Br returned OX1R antag-1 inactive, CHO parental Ca 55, V1R ag counter inactive, OXTR ag inactive, OXTR potentiator inactive and OX1R antag-2 inactive.
Screening Cc1cc(NC(=O)c2ccccc2NS(=O)(=O)c2c(C)c(C)cc(C)c2C)no1 returned OX1R antag-1 inactive, CHO parental Ca inactive, V1R ag counter inactive, OXTR ag inactive, OXTR potentiator inactive and OX1R antag-2 inactive.
CCc1nnc(N/N=C/c2c(F)cccc2Cl)n1N was read as OX1R antag-1 inactive, CHO parental Ca inactive, V1R ag counter inactive, OXTR ag inactive, OXTR potentiator inactive and OX1R antag-2 71.4.
Screening Cc1ccc(C2=NN(CC(=O)NCCC(C)C)C(=O)CC2)cc1 returned OX1R antag-1 inactive, CHO parental Ca inactive, V1R ag counter inactive, OXTR ag inactive, OXTR potentiator inactive and OX1R antag-2 inactive.
Cn1c2ccccc2c(=O)c2cc(C#CC3=CCCCC3)ccc21 was read as OX1R antag-1 inactive, CHO parental Ca inactive, V1R ag counter inactive, OXTR ag inactive, OXTR potentiator inactive and OX1R antag-2 37.
Cc1ccnc(Cc2ccccc2)n1 was read as OX1R antag-1 inactive, CHO parental Ca inactive, V1R ag counter inactive, OXTR ag inactive, OXTR potentiator inactive and OX1R antag-2 inactive.
Screening O=C(Nc1nc(-c2cccs2)cs1)c1ccc([N+](=O)[O-])o1 returned OX1R antag-1 inactive, CHO parental Ca inactive, V1R ag counter inactive, OXTR ag inactive, OXTR potentiator inactive and OX1R antag-2 inactive.
Screening O=c1cc(CCl)nc(Cc2c(Cl)cccc2Cl)[nH]1 returned OX1R antag-1 inactive, CHO parental Ca inactive, V1R ag counter inactive, OXTR ag inactive, OXTR potentiator inactive and OX1R antag-2 inactive.
Screening COc1ccc(NS(=O)(=O)c2ccc(C(=O)N(C)Cc3ccc(C)o3)cc2)cc1 returned OX1R antag-1 inactive, CHO parental Ca inactive, V1R ag counter 27, OXTR ag 27, OXTR potentiator inactive and OX1R antag-2 inactive.
For O=S(=O)(O)c1cc(O)c2c(O)c(N=Nc3cc(Cl)ccc3O)c(S(=O)(=O)O)cc2c1 the results were OX1R antag-1 inactive, CHO parental Ca inactive, V1R ag counter inactive, OXTR ag inactive, OXTR potentiator inactive and OX1R antag-2 inactive.
O=C(O)c1ccc(N2CCCCCC2)c(N2C(=O)c3ccccc3C2=O)c1 was read as OX1R antag-1 inactive, CHO parental Ca inactive, V1R ag counter inactive, OXTR ag inactive, OXTR potentiator inactive and OX1R antag-2 inactive.
